Assay results published in ChEMBL document CHEMBL5543124, “Lead Compound Development of SRC-3 Inhibitors with Improved Pharmacokinetic Properties and Anticancer Efficacy” (J Med Chem, 2024).
Calls of active or inactive are those of the source. The rule behind the calls is not given here.

What was measured:
[1] = molecular target: 5-hydroxytryptamine receptor 2B (Homo sapiens, UniProt P41595); test: Antagonist activity at HTR2B (unknown origin) by calcium flux assay; assay type: toxicity
In short: (§1)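 Tested in a commercial off-target safety screening panel of 78 targets. Values reported as RC50, taken as IC50 except for agonist mode, where RC50 is EC50.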

MDA-PCa-118b [2] = test: Antitumor activity against patient derived MDA-PCa-118b cells xenografted in SCID mouse assessed as reduction in bone damage at 10 mg/kg,ip administration measured after 4 weeks by X-ray imaging analysis; assay type: functional, organism-based; settings: Homo sapiens
In short: (§2)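 AR-PDX 118b cells (1×10^5) injected via intra-femoral artery in male SCID mice (8–9 weeks). After 2 weeks, 10 mg/kg/day ip or vehicle for 4 weeks (n = 9/group). X-ray imaging every two weeks. At the end, femurs CT-scanned (5 per group) with 3D-reconstruction tumor size, and H&E histology used for tumor/femur area ratio.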

MDA-PCa-118b [3] = test: Antitumor activity against patient derived MDA-PCa-118b cells xenografted in SCID mouse assessed as reduction in tumor burden in femur at 10 mg/kg,ip administration measured after 4 weeks by hematoxylin and eosin staining based analysis; assay type: functional, organism-based; settings: Homo sapiens; in short: as §2
[4] = Clearance in CD-1 mouse at 1 mg/kg,iv administration measured upto 48 hrs by LC-MS/MS analysis; assay type: ADME, organism-based; settings: in vivo
In short: (§3)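 Single intravenous bolus in ICR male mice (n = 3, 6 weeks); dosing solution 0.5 mg/mL in 20% DMSO, 16% PEG, 4% dextrose in PBS. Tail-vein blood (10 μL) taken at 2, 5, 15, 30 min and 1, 2, 4, 8, 24, 48 h. Plasma quantified by LC-MS/MS against a 0.5–1000 ng/mL calibration; parameters from non-compartmental analysis.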

[5] = Stability in human plasma incubated upto 150 mins; assay type: ADME, cell-free; settings: 2.5 h
[6] = Cytotoxicity against human MPANC96 cells assessed as inhibition of cell growth incubated for 72 hrs by MTT assay; assay type: functional, cell-based; settings: MPANC96, 72 h
In short: (§4)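 Cells seeded and grown to 70–80% confluence, then exposed for 72 h to a titration series (0.2–1000 nM). Viability read by MTT relative to untreated cells, with 6 replicates per concentration. IC50 fitted with a Hill-slope model.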

Mu-type opioid receptor = Mu-type opioid receptor (Homo sapiens, UniProt P35372); test: Antagonist activity at OPRM1 (unknown origin) by cAMP assay; assay type: toxicity; in short: as §1
MCF7 = test: Cytotoxicity against human MCF7 cells assessed as inhibition of cell growth incubated for 72 hrs by MTT assay; assay type: functional, cell-based; settings: MCF7, 72 h
[7] = molecular target: T1, Voltage-gated inwardly rectifying potassium channel KCNH2 (Homo sapiens, UniProt Q12809); test: Inhibition of hERG transfected in HEK293 cells by patch clamp assay; assay type: toxicity, cell-based
MDA-MB-468 [8] = test: Cytotoxicity against human MDA-MB-468 cells assessed as inhibition of cell growth preincubated for 3 to 6 hrs followed by compound washout and incubated for 72 hrs by MTT assay; assay type: functional, cell-based; settings: time 3-6 hrs
In short: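 MDA-MB-468 cells (RPMI 1640, 5% FBS) exposed to compound for varying durations, washed with PBS, then kept in culture to a total of 72 h. Viability read by MTT; EC50 and EC90 determined at each exposure time.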

[9] = Antitumor activity against patient derived MDA-PCa-118b cells xenografted in SCID mouse assessed as reduction in femur volume at 10 mg/kg,ip administration measured after 4 weeks by CT imaging analysis; assay type: functional, Homo sapiens; parameters: scale not given: the % may be the effect or the level left; in short: as §2
[10] = AUC (0 to t) in CD-1 mouse at 1 mg/kg,iv administration measured upto 48 hrs by LC-MS/MS analysis; assay type: ADME, organism-based; settings: in vivo; in short: as §3
MDA-MB-468 [11] = test: Cytotoxicity against human MDA-MB-468 cells assessed as inhibition of cell growth incubated for 72 hrs by MTT assay; assay type: functional, cell-based; settings: MDA-MB-468, 72 h; in short: as §4
[12] = Cmax in CD-1 mouse at 10 mg/kg,po administration measured upto 48 hrs by LC-MS/MS analysis; assay type: ADME, organism-based; settings: in vivo
In short: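 Oral gavage in ICR male mice (n = 3); dosing solution 1 mg/mL in 20% DMSO, 16% PEG, 4% dextrose in PBS. Tail-vein blood (10 μL) taken at 15, 30 min and 1, 2, 4, 8, 24, 48 h. Plasma quantified by LC-MS/MS against a 0.5–1000 ng/mL calibration; parameters from a non-compartmental extravascular model.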

[13] = molecular target: T1, Voltage-gated inwardly rectifying potassium channel KCNH2; test: Inhibition of hERG transfected in HEK293 cells at 10 uM by patch clamp assay; assay type: toxicity, cell-based; settings: hek293, 10 µM
PANC-1 = test: Cytotoxicity against SiRNA mediated SRC-3.1 knockdown human PANC-1 cells assessed as inhibition of cell growth incubated for 72 hrs by MTT assay; assay type: functional, cell-based; settings: PANC-1, 72 h
In short: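 PANC-1 cells with stable lentiviral shRNA knockdown of SRC-3 or control shRNA; SRC-3 levels checked by western blot. Cells treated with a dose series for 72 h and viability read by MTT.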

[14] = Antitumor activity against human Panc-1-Luc cells orthotopically xenografted in SCID mouse assessed as reduction in tumor weight at 10 mg/kg,ip administration once daily for 63 days by weighing harvested tumors; settings: time 63 day
Endothelin-1 receptor = molecular target: T2, Endothelin-1 receptor (Homo sapiens, UniProt P25101); test: Agonist activity at EDNRA (unknown origin) by calcium flux assay; assay type: toxicity; in short: as §1
T2 sequence (P25101 whole entry): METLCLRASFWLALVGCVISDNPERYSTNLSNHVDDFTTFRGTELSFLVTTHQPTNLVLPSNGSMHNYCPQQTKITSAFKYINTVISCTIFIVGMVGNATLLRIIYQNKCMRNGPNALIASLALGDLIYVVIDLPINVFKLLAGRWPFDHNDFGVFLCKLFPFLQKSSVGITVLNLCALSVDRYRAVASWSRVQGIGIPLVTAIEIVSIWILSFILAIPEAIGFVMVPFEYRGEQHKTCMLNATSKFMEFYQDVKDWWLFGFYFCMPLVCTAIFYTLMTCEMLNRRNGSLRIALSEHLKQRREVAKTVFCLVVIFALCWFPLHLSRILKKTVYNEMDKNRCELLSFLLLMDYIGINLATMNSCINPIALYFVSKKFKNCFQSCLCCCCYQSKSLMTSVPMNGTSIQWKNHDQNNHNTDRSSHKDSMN

[15] = Drug concentration in CD-1 mouse plasma at 37.7 micromol/kg,ip administration measured after 22 hrs by LC-MS/MS analysis; assay type: ADME, cell-free; settings: dose 37.7 µmol/kg
In short: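 Female CD-1 mice (n = 3) dosed ip at 37.7 μmol/kg. Blood (20 μL) taken at 0.25, 5 and 22 h, processed to plasma, and drug quantified by LC-MS/MS.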

[16] = molecular target: Nuclear receptor coactivator 3 (Homo sapiens) (UniProt Q9Y6Q9); test: Inhibition of recombinant His-tagged SRC-3 (unknown origin) expressed in baculovirus assessed as reduction in recruitment of SRC-3 in ER complex at 0.15 uM incubated for 30 mins by pull-down based western blotting analysis
In short: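 Purified baculovirus-expressed His-SRC-3-flag (0.1 μg) preincubated with compound or vehicle for 30 min on ice. Then 0.1 μg recombinant ERα and His-p300 plus ERE-containing DNA oligo and 1 μM 17β-estradiol added, 1 h on ice. ER complexes immunoprecipitated with anti-ERα antibody; SRC-3 and p300 detected by western blot.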

T1 sequence (Q12809 whole entry): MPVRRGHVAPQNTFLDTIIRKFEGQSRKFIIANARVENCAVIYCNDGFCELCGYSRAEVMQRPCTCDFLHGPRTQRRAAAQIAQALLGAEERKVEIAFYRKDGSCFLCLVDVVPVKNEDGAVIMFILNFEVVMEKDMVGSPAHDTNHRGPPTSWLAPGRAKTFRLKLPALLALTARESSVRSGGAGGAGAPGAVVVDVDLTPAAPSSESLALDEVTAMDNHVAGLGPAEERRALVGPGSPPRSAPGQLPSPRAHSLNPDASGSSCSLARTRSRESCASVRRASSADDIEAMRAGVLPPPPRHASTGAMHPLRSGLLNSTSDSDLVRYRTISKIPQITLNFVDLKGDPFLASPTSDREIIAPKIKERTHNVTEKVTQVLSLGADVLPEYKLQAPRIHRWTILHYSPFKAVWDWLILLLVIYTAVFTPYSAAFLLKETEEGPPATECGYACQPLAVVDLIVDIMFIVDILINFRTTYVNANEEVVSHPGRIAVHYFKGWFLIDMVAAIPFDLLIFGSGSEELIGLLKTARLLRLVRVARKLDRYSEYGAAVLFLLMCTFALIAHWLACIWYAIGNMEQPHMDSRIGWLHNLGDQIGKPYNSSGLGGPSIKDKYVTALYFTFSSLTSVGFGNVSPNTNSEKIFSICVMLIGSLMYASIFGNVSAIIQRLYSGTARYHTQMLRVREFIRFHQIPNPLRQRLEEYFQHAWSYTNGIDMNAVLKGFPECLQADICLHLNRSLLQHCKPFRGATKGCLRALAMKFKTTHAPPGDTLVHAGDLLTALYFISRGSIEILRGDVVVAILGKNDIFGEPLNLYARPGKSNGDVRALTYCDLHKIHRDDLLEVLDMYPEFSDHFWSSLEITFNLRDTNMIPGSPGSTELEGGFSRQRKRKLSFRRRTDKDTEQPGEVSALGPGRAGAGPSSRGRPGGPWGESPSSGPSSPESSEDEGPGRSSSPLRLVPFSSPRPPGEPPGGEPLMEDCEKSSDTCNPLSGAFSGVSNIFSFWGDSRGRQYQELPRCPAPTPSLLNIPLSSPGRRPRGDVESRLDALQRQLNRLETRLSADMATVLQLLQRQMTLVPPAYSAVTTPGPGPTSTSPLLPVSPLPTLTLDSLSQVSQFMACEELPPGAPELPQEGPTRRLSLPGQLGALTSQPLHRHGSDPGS
Chain of Nuclear receptor coactivator 3 (Homo sapiens) (Q9Y6Q9 2-1424 limits assumed): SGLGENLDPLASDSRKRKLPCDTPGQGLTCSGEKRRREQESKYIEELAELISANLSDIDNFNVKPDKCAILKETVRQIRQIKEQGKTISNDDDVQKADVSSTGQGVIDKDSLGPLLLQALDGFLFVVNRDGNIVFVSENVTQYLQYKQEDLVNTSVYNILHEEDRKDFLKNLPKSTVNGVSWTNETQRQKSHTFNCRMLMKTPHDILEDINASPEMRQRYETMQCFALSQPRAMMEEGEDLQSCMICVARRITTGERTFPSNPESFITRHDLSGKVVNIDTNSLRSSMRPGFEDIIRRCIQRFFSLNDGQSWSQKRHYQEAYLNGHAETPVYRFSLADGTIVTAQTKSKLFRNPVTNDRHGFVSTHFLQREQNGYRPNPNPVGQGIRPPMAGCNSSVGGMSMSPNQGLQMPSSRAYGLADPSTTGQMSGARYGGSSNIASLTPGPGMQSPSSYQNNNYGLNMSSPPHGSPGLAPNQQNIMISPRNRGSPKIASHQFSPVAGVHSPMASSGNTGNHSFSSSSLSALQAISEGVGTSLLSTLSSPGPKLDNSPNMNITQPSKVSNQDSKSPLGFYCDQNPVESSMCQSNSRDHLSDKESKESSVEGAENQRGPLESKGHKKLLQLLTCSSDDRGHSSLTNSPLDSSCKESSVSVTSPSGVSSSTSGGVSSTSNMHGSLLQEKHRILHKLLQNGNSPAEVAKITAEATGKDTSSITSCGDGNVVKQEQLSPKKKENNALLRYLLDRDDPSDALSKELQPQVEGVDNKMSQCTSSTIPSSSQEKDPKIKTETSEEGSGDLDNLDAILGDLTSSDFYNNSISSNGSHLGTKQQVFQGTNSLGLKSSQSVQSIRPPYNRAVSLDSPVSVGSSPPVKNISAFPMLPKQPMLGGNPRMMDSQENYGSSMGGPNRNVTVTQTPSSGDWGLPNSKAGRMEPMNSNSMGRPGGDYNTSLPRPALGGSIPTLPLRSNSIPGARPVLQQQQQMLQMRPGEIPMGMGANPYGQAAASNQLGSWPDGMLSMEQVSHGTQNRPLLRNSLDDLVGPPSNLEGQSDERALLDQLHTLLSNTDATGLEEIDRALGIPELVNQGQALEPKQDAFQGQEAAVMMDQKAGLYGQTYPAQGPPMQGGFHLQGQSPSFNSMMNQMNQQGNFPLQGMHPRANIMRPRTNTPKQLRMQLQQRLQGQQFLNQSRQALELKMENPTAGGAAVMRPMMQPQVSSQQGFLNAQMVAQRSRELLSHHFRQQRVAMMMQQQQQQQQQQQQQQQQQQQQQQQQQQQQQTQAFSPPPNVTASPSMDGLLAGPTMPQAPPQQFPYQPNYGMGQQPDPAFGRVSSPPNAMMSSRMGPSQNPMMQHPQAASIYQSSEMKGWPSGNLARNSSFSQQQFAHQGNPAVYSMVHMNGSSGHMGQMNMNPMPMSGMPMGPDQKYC
Chain of 5-hydroxytryptamine receptor 2B (P41595 whole entry): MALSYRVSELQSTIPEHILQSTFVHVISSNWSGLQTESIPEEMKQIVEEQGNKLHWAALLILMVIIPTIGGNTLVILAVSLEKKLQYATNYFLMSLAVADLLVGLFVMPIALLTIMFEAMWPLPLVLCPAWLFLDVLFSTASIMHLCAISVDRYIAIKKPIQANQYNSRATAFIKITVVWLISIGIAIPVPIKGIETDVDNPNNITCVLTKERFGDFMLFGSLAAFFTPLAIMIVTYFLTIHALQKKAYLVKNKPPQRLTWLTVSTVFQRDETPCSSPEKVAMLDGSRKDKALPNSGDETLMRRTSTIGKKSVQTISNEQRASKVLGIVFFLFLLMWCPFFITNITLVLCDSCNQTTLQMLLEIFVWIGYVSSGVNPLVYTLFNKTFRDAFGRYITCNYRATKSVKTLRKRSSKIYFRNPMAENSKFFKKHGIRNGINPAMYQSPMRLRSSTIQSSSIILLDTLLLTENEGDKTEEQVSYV
Chain of Mu-type opioid receptor (P35372 whole entry): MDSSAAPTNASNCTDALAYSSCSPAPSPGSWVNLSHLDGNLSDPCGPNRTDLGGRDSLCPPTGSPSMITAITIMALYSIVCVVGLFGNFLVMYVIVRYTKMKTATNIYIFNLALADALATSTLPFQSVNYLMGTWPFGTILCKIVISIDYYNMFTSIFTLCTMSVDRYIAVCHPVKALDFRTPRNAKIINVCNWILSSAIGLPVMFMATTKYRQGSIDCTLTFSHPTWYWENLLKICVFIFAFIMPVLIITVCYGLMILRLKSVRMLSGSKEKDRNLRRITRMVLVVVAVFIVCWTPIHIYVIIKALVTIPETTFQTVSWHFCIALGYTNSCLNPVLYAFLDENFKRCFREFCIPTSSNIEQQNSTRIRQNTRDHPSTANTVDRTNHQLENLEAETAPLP

clearance [4]: 22 mL/min/kg
Stability [5]: Stable
AUCt [10]: 737 ng·h/mL
Cmax [12]: 217 ng/mL
concentration at 22 h [15]: 47 nM
inhibition [16]: Active
Compound: C/C(=N\N=c1/[nH]c2cc(F)c(F)cc2n1C)c1ccc(F)cn1
IC50 [1]: 4100 nM
Activity (MDA-PCa-118b [2]): Active
Activity (MDA-PCa-118b [3]): Active
IC50 [6]: 28 nM
IC50 (Mu-type opioid receptor): 3100 nM
IC50 (MCF7): 3.4 nM
IC50 [7]: 1130 nM
Activity (MDA-MB-468 [8]): Active
Activity [9]: >55%
IC50 (MDA-MB-468 [11]): 15 nM
inhibition (INH) [13]: Active
IC50 (PANC-1): 147 nM
Activity [14]: 0.22 g
EC50 (Endothelin-1 receptor): 6400 nM
